# In ChEMBL document CHEMBL3421574, “Discovery of Potent Inhibitors of Schistosoma mansoni NAD⁺ Catabolizing Enzyme” (J Med Chem, 2015):
# Active and inactive are the calls of the source. No cut-off for these calls is given here.
# Experiments:
# [1] = Inhibition of recombinant Schistosoma mansoni NACE using 1, N6-etheno NAD+ as substrate by fluorometric analysis
# Summary of the method: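 Continuous fluorometric read of recombinant SmNACE turning over ε-NAD+ to ε-ADP-ribose (ex 310 nm, em 410 nm), at 37 °C in 10 mM potassium phosphate pH 7.4 with 0.05% (w/v) emulphogen. Initial rates are taken at 6 inhibitor concentrations. IC50 comes from non-linear regression of residual activity against log[inhibitor]. Values are means of three independent determinations.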
# [2] = molecular target: ADP-ribosyl cyclase/cyclic ADP-ribose hydrolase 1 (Homo sapiens) (UniProt P28907); test: Inhibition of human CD38 at 100 uM by HPLC analysis relative to control
# Summary of the method: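 Human CD38 with inhibitor at 100 µM, given as percent inhibition. Enzyme activity is measured by HPLC at 20 µM NAD+: isocratic C18 separation (10 mM ammonium phosphate pH 5.5, 1.2% (v/v) acetonitrile, 1 mL/min) with detection at 260 nm, plus radiodetection when [14C]NAD+ is added.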
# Schistosoma mansoni [3] = test: Inhibition of recombinant Schistosoma mansoni NACE using 1, N6-etheno NAD+ as substrate at 100 uM by fluorometric analysis relative to control
# Summary of the method: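 Single-point screen at 100 µM inhibitor against recombinant SmNACE with ε-NAD+ substrate. Initial-rate fluorescence of ε-ADP-ribose is read (ex 310 nm, em 410 nm) at 37 °C in 10 mM potassium phosphate pH 7.4 with 0.05% (w/v) emulphogen, and expressed as percent inhibition.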
# [4] = molecular target: T1, ADP-ribosyl cyclase/cyclic ADP-ribose hydrolase 1 (Homo sapiens, UniProt P28907); test: Inhibition of human CD38 by HPLC analysis
# T1 sequence (P28907 whole entry): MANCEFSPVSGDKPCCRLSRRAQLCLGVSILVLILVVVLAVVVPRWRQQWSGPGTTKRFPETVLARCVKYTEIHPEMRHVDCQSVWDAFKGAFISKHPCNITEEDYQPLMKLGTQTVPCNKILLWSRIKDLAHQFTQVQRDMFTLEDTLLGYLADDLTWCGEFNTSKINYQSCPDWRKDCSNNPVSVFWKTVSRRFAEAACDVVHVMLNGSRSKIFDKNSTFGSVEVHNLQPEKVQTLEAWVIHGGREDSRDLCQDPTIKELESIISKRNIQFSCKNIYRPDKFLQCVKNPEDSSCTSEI
# [5] = Selectivity ratio of IC50 for human CD38 to IC50 for recombinant Schistosoma mansoni NACE
# Schistosoma mansoni [6] = test: Inhibition of recombinant Schistosoma mansoni NACE using NAD+ as substrate at 100 uM by HPLC analysis relative to control
# Summary of the method: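 HPLC assay for recombinant SmNACE at 20 µM NAD+ substrate, used where compounds fluoresce on their own. Inhibitor is tested at 100 µM. Products are separated isocratically on a C18 column (10 mM ammonium phosphate pH 5.5, 1.2% (v/v) acetonitrile, 1 mL/min) and detected at 260 nm. In some runs [adenosine-U-14C]NAD+ is added with radiodetection.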
# Schistosoma mansoni [7] = test: Competitive inhibition of recombinant Schistosoma mansoni NACE by Dixon plot analysis in presence of 1, N6-etheno NAD+
# Summary of the method: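 Recombinant SmNACE with ε-NAD+ in 10 mM potassium phosphate pH 7.4, 0.05% (w/v) emulphogen, 37 °C. Initial rates are followed fluorometrically as ε-ADP-ribose appears (ex 310 nm, em 410 nm). Three fixed inhibitor concentrations are each combined with ε-NAD+ at 20, 50 and 100 µM, and 1/v is plotted against [I] (Dixon) to assign the inhibition type.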
Compound,inhibition [2] [%],IC50 ([1]; read-out: IC50) [µM],also measured
Cc1cccc(C(=O)NNC(=O)c2ccoc2C)c1O,–,–,IC50 [1]: ND(Insoluble)
C/C(=N/NC(=O)c1ccoc1C)c1ccccc1O,–,–,IC50 [1]: ND(Insoluble)
COc1ccccc1CNNC(=O)c1ccoc1C,0,11.6,–
Cc1occc1C(=O)NCCc1ccccc1O,–,131,–
Cc1occc1C(=O)N(C)/N=C\c1ccccc1O,–,–,IC50 [1]: ND(Insoluble)
O=C1c2c(O)cc(O)cc2OC(c2ccc(O)c(O)c2)C1O (racemic),–,–,inhibition (Schistosoma mansoni [6]): > 40%; inhibition (Schistosoma mansoni [3]): > 40%
COc1ccc(-c2nnc(-c3ccoc3C)o2)c(O)c1,0,–,inhibition (Schistosoma mansoni [3]): 0%
COc1ccccc1CCNC(=O)c1ccoc1C,–,–,inhibition (Schistosoma mansoni [3]): 0%
Cc1occc1C(=O)N/N=C\c1cccc(O)c1O,0,8.7,–
Cc1occc1C(=O)NNC(=O)c1ccccc1O,27.6,0.25,IC50 [4]: 120 µM
COc1cc(O)c(/C=N\NC(=O)c2ccoc2C)c(OC)c1,0,0.19,–
Cc1occc1C(=O)N/N=C\c1cccc(F)c1O,27.2,0.036,IC50 [4]: 26 µM; Inhibition type (Dixon plot) (Schistosoma mansoni [7]): Active
Cc1occc1-c1nnc(-c2ccccc2O)o1,0,–,inhibition (Schistosoma mansoni [3]): 0%
COc1ccc(C(=O)NNC(=O)c2ccoc2C)c(O)c1,6.7,0.074,Ratio IC50 [5]: > 1000; Inhibition type (Dixon plot) (Schistosoma mansoni [7]): Active
COc1ccc(O)c(/C=N\NC(=O)c2ccoc2C)c1,0,0.045,Ratio IC50 [5]: > 1000
Cc1occc1C(=O)N/N=C\c1cccc(C(C)(C)C)c1O,–,105,–

# More lines, main results first:
inhibition [2] [%],IC50 ([1]; read-out: IC50) [µM],Compound,also measured
0,–,Cc1occc1-c1nnc(-c2cc(Cl)ccc2O)o1,inhibition (Schistosoma mansoni [3]): 0%
66.7,0.15,Cc1occc1C(=O)N/N=C\c1cccc(Cl)c1O,IC50 [4]: 14 µM
–,513,COc1ccccc1/C=N\N(C)C(=O)c1ccoc1C,–
0,67,COc1ccccc1/C=N\NC(=O)c1ccoc1C,–
0,0.032,COc1ccc(/C=N\NC(=O)c2ccoc2C)c(O)c1,Ratio IC50 [5]: > 1000
6.7,0.039,Cc1occc1C(=O)NNC(=O)c1cc(Cl)ccc1O,Ratio IC50 [5]: > 1000; Inhibition type (Dixon plot) (Schistosoma mansoni [7]): Active
–,88,Cc1occc1C(=O)N/N=C\c1ccc(O)c(O)c1,IC50 [4]: 109 µM; Inhibition type (Dixon plot) (Schistosoma mansoni [7]): Active
0,0.033,Cc1occc1C(=O)N/N=C\c1cc(Cl)ccc1O,Ratio IC50 [5]: > 1000
0,59,Cc1cccc(/C=N\NC(=O)c2ccoc2C)c1O,–
0,0.077,Cc1occc1C(=O)N/N=C\c1c(O)cc(Cl)cc1Cl,Ratio IC50 [5]: > 1000
–,330,Cc1occc1C(=O)N/N=C\c1ccccc1,IC50 [4]: 296 µM
0,12.3,Cc1occc1C(=O)NNCc1ccccc1O,–
20,0.13,Cc1occc1C(=O)N/N=C\c1ccccc1O,Ratio IC50 [5]: > 1000; IC50 [4]: 430 µM; Inhibition type (Dixon plot) (Schistosoma mansoni [7]): Active
–,80,COc1cc(/C=N\NC(=O)c2ccoc2C)ccc1O,IC50 [4]: 103 µM
